The target in one experiment is Phosphodiesterase 4 (Homo sapiens, UniProt P27815+Q08499+Q07343+Q08493). Description: Inhibition of core catalytic domains of human PDE4 using AM-Cyclic-3',5'-AMP after 60 mins by fluorescence polarization assay. The format is protein assay. In general terms: Fluorescence polarisation rises when a labelled molecule tumbles more slowly, as on binding a larger partner.

Experiment [1] deals with 3',5'-cyclic-AMP phosphodiesterase 4D (Homo sapiens, UniProt Q08499). Description: Inhibition of human full-length PDE4D7 using AM-Cyclic-3',5'-AMP after 60 mins by fluorescence polarization assay.
Sequence of 3',5'-cyclic-AMP phosphodiesterase 4D (Q08499 whole entry): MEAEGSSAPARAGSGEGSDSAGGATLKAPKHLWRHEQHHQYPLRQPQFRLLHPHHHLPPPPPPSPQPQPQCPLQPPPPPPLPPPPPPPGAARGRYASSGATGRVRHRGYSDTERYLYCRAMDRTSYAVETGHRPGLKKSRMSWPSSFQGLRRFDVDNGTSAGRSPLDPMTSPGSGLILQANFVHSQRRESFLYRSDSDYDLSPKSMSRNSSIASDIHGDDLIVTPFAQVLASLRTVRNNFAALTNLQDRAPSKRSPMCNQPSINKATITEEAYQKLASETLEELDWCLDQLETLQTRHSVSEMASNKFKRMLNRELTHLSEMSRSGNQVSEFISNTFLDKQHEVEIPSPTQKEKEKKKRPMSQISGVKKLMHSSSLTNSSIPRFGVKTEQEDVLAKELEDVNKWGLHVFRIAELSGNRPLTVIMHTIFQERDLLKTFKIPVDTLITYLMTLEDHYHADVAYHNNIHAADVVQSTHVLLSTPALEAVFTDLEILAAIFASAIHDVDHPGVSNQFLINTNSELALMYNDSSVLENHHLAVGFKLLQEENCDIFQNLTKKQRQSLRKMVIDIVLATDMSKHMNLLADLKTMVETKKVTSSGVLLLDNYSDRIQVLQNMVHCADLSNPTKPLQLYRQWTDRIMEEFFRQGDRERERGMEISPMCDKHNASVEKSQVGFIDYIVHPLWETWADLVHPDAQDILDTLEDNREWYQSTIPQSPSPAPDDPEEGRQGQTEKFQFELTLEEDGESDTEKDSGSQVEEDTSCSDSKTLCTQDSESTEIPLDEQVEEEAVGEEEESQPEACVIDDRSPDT
Experiment [2] has as its target 3',5'-cyclic-AMP phosphodiesterase 4B (Homo sapiens, UniProt Q07343). Put plainly: Inhibition of human full-length PDE4B1 using AM-Cyclic-3',5'-AMP after 60 mins by fluorescence polarization assay.
The species entered for experiment [3] is Homo sapiens. Description: Selectivity ratio of IC50 for human full-length PDE4B1 to IC50 for human full-length PDE4D7.
The species entered for experiment [4] is Homo sapiens. Put plainly: Selectivity ratio of IC50 for PDE4B (unknown origin) to IC50 for PDE4D (unknown origin).
Experiment [5] concerns the target cGMP-specific 3',5'-cyclic phosphodiesterase (Homo sapiens) (UniProt O76074). Put plainly: Inhibition of human PDE5A using AM-Cyclic-3',5'-AMP at 10 uM after 60 mins by fluorescence polarization assay. A digest of the protocol:
(§1)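 Recombinant human PDE isoforms in 40 mM MOPS pH 7.5, 0.5 mM EDTA, 15 mM MgCl2, 0.15 mg/mL BSA, 1 mM DTT, 0.05% Proclin 200. […] Final DMSO 1%; 60 min at 25 °C. Binding agent was added, then 1 h more. Fluorescence polarization read at ex 360/em 480 nm. IC50 or single-concentration % inhibition; mean of two experiments.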

The target in experiment [6] is Dual specificity calcium/calmodulin-dependent 3',5'-cyclic nucleotide phosphodiesterase 1A (Homo sapiens) (UniProt P54750). Put plainly: Inhibition of human PDE1A using AM-Cyclic-3',5'-AMP at 10 uM after 60 mins by fluorescence polarization assay. In a few lines:
as §1

For experiment [7], the target named is Dual 3',5'-cyclic-AMP and -GMP phosphodiesterase 11A (Homo sapiens) (UniProt Q9HCR9). The note with it: 10 uM.
Sequence of Dual 3',5'-cyclic-AMP and -GMP phosphodiesterase 11A (Homo sapiens) (Q9HCR9 whole entry, looked up): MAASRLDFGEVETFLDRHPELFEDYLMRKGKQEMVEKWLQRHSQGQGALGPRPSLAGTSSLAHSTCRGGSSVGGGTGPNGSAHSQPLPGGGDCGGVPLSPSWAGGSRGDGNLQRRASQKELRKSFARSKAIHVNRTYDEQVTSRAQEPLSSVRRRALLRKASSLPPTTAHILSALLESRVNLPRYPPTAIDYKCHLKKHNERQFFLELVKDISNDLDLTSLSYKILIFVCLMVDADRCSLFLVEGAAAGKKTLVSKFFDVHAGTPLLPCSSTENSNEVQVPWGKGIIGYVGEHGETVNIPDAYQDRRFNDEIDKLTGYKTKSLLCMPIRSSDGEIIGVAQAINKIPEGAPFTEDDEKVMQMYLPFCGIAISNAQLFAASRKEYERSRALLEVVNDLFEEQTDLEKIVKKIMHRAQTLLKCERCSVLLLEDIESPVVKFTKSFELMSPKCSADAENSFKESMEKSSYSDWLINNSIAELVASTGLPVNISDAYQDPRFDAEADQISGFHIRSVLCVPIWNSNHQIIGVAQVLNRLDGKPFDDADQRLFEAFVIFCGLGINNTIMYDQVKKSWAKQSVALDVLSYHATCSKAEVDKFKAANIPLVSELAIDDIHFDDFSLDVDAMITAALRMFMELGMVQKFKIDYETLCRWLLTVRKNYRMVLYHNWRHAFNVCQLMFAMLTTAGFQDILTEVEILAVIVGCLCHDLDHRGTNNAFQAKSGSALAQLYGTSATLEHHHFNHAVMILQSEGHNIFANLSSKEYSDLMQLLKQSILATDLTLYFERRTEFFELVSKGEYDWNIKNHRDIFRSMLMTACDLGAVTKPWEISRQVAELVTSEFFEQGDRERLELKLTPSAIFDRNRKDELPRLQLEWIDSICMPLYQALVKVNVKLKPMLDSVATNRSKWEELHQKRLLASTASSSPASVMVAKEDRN
Experiment [8] concerns the target cAMP and cAMP-inhibited cGMP 3',5'-cyclic phosphodiesterase 10A (Homo sapiens) (UniProt Q9Y233). Put plainly: Inhibition of human PDE10A2 using AM-Cyclic-3',5'-AMP at 10 uM after 60 mins by fluorescence polarization assay. A digest of the protocol:
as §1

Experiment [9] has as its target cGMP-dependent 3',5'-cyclic phosphodiesterase (Homo sapiens) (UniProt O00408). The note with it: 10 uM.
Experiment [10] addresses High affinity cGMP-specific 3',5'-cyclic phosphodiesterase 9A (Homo sapiens) (UniProt O76083). Description: Inhibition of human PDE9A2 using AM-Cyclic-3',5'-AMP at 10 uM after 60 mins by fluorescence polarization assay. A digest of the protocol: as §1
The target in experiment [11] is cGMP-inhibited 3',5'-cyclic phosphodiesterase 3B (Homo sapiens) (UniProt Q13370). The following applies: 10 uM.
Experiment [12] deals with High affinity 3',5'-cyclic-AMP phosphodiesterase 7A (Homo sapiens) (UniProt Q13946). The note with it: 10 uM.
Sequence of High affinity 3',5'-cyclic-AMP phosphodiesterase 7A (Homo sapiens) (Q13946 whole entry): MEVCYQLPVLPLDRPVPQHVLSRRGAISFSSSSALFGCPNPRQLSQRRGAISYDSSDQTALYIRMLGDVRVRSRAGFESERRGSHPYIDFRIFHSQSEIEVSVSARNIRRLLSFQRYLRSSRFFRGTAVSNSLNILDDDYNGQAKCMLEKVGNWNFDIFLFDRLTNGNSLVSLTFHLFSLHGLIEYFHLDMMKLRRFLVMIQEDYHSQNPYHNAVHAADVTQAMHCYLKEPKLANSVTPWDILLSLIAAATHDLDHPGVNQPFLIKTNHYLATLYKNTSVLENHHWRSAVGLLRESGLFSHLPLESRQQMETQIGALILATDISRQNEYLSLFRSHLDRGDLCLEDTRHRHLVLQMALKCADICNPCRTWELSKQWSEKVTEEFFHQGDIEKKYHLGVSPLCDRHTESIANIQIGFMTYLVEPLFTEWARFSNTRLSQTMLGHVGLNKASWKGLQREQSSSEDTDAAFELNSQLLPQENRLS
In experiment [13] the target is High affinity cAMP-specific and IBMX-insensitive 3',5'-cyclic phosphodiesterase 8A (Homo sapiens) (UniProt O60658). Description: Inhibition of human PDE8A1 using AM-Cyclic-3',5'-AMP at 10 uM after 60 mins by fluorescence polarization assay. In a few lines: as §1
The species named for experiment [14] is Homo sapiens. Description: Selectivity ratio of IC50 for PDE4B2 (unknown origin) to IC50 for PDE4D4 (unknown origin).
For experiment [15], the species on record is Homo sapiens. Description: Selectivity ratio of IC50 for PDE4B2 (unknown origin) to IC50 for PDE4D3 (unknown origin).
Experiment [16] is filed under the species Homo sapiens. Description: Selectivity ratio of IC50 for PDE4B1 (unknown origin) to IC50 for PDE4D7 (unknown origin).

Sequence of 3',5'-cyclic-AMP phosphodiesterase 4B (Q07343 whole entry): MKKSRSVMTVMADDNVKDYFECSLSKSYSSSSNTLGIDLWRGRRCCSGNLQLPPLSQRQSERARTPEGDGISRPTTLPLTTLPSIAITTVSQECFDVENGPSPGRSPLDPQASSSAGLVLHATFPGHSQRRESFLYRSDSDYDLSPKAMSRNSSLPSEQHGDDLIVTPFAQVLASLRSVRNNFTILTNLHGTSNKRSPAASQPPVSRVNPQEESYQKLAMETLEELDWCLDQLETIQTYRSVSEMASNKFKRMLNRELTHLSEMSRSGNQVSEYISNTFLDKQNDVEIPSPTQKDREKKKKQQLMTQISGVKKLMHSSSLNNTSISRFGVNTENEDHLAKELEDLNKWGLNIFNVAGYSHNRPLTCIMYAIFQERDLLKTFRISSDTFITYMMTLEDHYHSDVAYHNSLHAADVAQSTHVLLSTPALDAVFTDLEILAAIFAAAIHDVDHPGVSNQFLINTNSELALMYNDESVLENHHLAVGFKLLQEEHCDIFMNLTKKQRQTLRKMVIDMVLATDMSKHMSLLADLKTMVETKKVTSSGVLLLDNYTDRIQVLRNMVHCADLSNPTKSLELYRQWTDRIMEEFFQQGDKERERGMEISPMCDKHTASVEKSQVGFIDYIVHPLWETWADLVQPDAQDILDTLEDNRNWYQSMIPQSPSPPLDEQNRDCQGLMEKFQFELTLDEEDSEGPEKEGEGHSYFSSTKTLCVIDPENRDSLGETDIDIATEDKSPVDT
Sequence of Dual specificity calcium/calmodulin-dependent 3',5'-cyclic nucleotide phosphodiesterase 1A (Homo sapiens) (P54750 whole entry): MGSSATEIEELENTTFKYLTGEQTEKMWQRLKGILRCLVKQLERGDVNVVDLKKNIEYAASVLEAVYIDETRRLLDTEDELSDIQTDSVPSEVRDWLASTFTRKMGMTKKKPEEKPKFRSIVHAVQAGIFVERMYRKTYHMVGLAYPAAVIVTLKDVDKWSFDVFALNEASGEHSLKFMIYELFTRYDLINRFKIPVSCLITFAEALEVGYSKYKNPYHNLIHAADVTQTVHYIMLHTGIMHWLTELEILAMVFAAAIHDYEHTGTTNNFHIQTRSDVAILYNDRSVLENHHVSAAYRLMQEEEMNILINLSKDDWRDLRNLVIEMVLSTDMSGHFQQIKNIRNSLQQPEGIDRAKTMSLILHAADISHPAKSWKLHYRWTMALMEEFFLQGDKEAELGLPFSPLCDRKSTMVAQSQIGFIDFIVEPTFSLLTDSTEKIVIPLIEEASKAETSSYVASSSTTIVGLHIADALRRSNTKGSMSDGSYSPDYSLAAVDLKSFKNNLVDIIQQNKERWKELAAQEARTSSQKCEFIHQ
Sequence of cGMP-dependent 3',5'-cyclic phosphodiesterase (Homo sapiens) (O00408 whole entry): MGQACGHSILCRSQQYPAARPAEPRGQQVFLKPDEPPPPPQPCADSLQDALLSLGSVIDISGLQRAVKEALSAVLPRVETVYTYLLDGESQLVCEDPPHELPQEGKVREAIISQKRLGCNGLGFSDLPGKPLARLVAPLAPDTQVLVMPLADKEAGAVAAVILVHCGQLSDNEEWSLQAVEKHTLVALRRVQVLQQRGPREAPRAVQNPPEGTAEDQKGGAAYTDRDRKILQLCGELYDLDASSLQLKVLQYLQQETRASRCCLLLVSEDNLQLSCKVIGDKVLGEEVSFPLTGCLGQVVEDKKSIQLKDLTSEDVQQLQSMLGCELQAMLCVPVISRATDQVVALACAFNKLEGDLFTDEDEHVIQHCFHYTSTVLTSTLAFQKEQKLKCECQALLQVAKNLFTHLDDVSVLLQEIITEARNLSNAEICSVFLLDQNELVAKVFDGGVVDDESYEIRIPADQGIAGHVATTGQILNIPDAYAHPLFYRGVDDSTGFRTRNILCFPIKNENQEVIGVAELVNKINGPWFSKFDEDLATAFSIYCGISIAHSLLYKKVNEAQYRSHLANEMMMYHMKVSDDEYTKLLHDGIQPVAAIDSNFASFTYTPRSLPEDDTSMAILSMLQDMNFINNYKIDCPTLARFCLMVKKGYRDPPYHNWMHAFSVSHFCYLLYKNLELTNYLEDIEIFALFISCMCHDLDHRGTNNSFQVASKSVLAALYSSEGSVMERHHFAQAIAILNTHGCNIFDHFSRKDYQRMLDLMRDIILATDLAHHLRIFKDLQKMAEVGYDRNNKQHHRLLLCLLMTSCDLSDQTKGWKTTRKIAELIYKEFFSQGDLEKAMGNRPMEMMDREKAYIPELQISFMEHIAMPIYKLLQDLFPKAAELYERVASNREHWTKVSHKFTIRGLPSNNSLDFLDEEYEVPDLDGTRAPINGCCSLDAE
Sequence of High affinity cGMP-specific 3',5'-cyclic phosphodiesterase 9A (Homo sapiens) (O76083 whole entry): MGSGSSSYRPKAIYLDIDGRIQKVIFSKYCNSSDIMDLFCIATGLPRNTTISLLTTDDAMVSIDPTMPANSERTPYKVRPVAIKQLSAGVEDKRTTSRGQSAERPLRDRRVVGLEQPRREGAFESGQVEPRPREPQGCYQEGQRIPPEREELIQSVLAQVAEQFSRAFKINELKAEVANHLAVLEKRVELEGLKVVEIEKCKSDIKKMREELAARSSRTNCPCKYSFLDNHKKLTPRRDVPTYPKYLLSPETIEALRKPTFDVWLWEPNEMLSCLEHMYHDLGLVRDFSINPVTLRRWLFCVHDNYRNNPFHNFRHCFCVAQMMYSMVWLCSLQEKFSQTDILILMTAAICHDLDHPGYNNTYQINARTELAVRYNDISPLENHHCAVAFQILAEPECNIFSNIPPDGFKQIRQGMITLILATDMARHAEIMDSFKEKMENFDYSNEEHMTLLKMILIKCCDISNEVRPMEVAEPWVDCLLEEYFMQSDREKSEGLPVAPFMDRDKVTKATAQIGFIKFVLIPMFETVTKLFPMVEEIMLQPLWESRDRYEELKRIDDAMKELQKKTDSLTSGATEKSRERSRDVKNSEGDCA

`COc1ccccc1OCCNC(=O)c1ccc(OC)c(OC2CCCC2)c1` yielded an IC50 at Phosphodiesterase 4 of 18300 nM.
`COc1ccc(CNC(=O)c2ccc(OC(F)F)c(OCC3CC3)c2)cc1OC` yielded a half-inhibitory concentration (IC50) against Phosphodiesterase 4 greater than 100000 nM.
The same measure, in the same setting: then `COc1ccccc1OCCNC(=O)c1ccc(OC)c(OCC2CC2)c1`, with 11100 nM; and `COc1ccccc1OCCNC(=O)c1ccc(OC(F)F)c(OC2CCCC2)c1`, with 12400 nM.
For `COc1ccc(CNC(=O)c2ccc(OC(F)F)c(OCC3CC3)c2)cc1`, the IC50 in [1] worked out at 108 nM; against Phosphodiesterase 4, 410 nM; in experiment [2], 301 nM. In the experiment listed under Homo sapiens [3], the Ratio IC50 amounted to 2.8.
Regarding `O=C(NCc1ccccc1)c1ccc(OC(F)F)c(OCC2CC2)c1`, the IC50 against Phosphodiesterase 4 amounted to 2100 nM.
Take `COc1ccc([C@H](C)NC(=O)c2cccnc2Oc2ccc(F)cc2)cc1`: in the experiment filed under Homo sapiens [4], the Ratio IC50 is 142.
`COc1ccccc1OCCNC(=O)c1ccc(OC(F)F)c(OCC2CC2)c1` came in with an IC50 on Phosphodiesterase 4 of 6900 nM.
`O=C(NCc1ccccc1)c1ccc(OC(F)F)c(OC2CCCC2)c1`: the IC50 at Phosphodiesterase 4 turned out to be 2200 nM.
On the same count and under the same terms, then `COc1ccc(CNC(=O)c2ccc(OC(F)F)c(OC3CCCC3)c2)cc1OC`, with greater than 100000 nM.
Take `COc1ccc(CNC(=O)c2ccc(OC(F)F)c(OC3CCCC3)c2)cc1`: the inhibition in experiment [5] stood at 16%; in experiment [6] it was 11%; in [7] it was 2%; in experiment [8] it was 1%; in experiment [9], 2%; in experiment [10], 6%. The values for the inhibition in [11], in [12] and in [13] were 2%, 3% and 10%, respectively. Besides, the IC50 worked out at 94 nM in experiment [1], 1100 nM against Phosphodiesterase 4 and 976 nM in experiment [2].
Regarding `COc1ccccc1OCCNc1ccc(=O)n(Cc2ccc(OC)c(-c3cccc(Cl)c3)c2)n1`, in the experiment listed under Homo sapiens [14], the Ratio IC50 turned out to be 13.
As to `COc1ccc(CNC(=O)c2ccc(OC)c(OC3CCCC3)c2)cc1OC`, the IC50 on Phosphodiesterase 4 was greater than 100000 nM.
Still for that read-out and setting: then `COc1ccc(CNC(=O)c2ccc(OC)c(OCC3CC3)c2)cc1OC`, with greater than 100000 nM.
Take `COc1ccc(CNC(=O)c2ccc(OC)c(OC3CCCC3)c2)cc1`: the results for the IC50 (in experiment [1]; against Phosphodiesterase 4; in experiment [2]) were 284 nM, 960 nM and 1030 nM, respectively. In addition, in the experiment listed under Homo sapiens [3], the Ratio IC50 was 3.6.
The matching figures for `COc1ccc(CNC(=O)c2ccc(OC)c(OCC3CC3)c2)cc1`: 342 nM, 910 nM, 1090 nM and 3.2.
In the case of `COc1ccc(/C=N/OCC(O)CNN2CC(C)OC(C)C2)cc1OC1CCCC1` (stereo not drawn), the Ratio IC50 in the experiment listed under Homo sapiens [15] is 85.
Consider `COc1ccc(Cc2ccc(NC(N)=O)cc2)cc1-c1cccc(Cl)c1`, for which, in the experiment filed under Homo sapiens [16], the Ratio IC50 was determined as 54.

As a reminder, the IC50 is the concentration that inhibits the measured activity by half. A lower IC50 goes with higher potency. As usually defined, the inhibition is the share of the control response that was lost under treatment.

Values taken from ChEMBL document CHEMBL3627623, “Catecholic amides as potential selective phosphodiesterase 4D inhibitors: Design, synthesis, pharmacological evaluation and structure-activity relationships” (Bioorg Med Chem, 2015).
